A short description of assay [1]: Ratio of effective dose of morphine at 24 hr after antagonism treatment by icv administration (4.8 nmol) divided by its control ED50. The class given is functional. The essentials: (§1)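 Mice, radiant heat tail-flick. Antagonist given icv at 4.8 nmol/mouse. At the stated interval afterwards, morphine was given sc and the test read 30 min later. Morphine ED50 after treatment was divided by control ED50. 95% confidence limits come from three or four animals.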

Assay [2] concerns the target Mu-type opioid receptor (Cavia porcellus, UniProt P97266). The experiment in a line: Inhibitory concentration against mu-opioid receptor in guinea pig ileum. The class given is tissue-based. The essentials:
(§2)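 Electrically stimulated guinea pig ileum longitudinal muscle or mouse vas deferens. Agonist IC50 for inhibition of the stimulated response was determined as described previously.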

Assay [3] is described as follows: Ratio of effective dose of morphine at 72 hr after antagonism treatment by icv administration (4.8 nmol) divided by its control ED50. It is filed as functional. The procedure, abridged: as §1
Assay [4] deals with Mus musculus. As to the kind of experiment: Equivalent antagonist potencies of compound was measured after 24 hr of sc administration. The class given is functional.
Assay [5] relates to Mus musculus. As to the kind of experiment: Equivalent antagonist potencies of compound was measured after 24 hr of icv administration. It is filed as functional.
Assay [6] can be described thus: Inhibitory concentration of ethylketazocine determined after treating with conjugate for 60 min of guinea pig ileum then divided by control IC50 in same preparation. The class given is functional. The procedure, abridged:
(§3)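 Electrically stimulated guinea pig ileum was incubated with conjugate (1 × 10^-6 M) for 60 min, then washed ≥40 times with buffer. The agonist IC50 (ethylketazocine or morphine) was then divided by the control IC50 in the same preparation. Assays were run in triplicate, with se reported.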

The nature of assay [7]: Ratio of effective dose of morphine at 30 min after antagonism treatment by sc administration divided by its control. The class given is functional. The essentials: (§4)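 Mice, radiant heat tail-flick. Antagonist given sc at 5 mg/kg. At the stated interval, sc morphine was given 30 min before testing. Post-treatment morphine ED50 was divided by control ED50. 95% confidence limits come from three or four animals.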

A short description of assay [8]: Ratio of effective dose of morphine at 24 hr after antagonism treatment by sc administration divided by its control. It is filed as functional. The procedure, abridged: as §4
The nature of assay [9]: Inhibitory concentration of morphine determined after treating with conjugate for 60 min of guinea pig ileum then divided by control IC50 in same preparation. It is filed as functional. The essentials: as §3
Assay [10] is described as follows: Ratio of effective dose of morphine at 2 hr after antagonist treatment by icv administration (4.8 nmol) divided by its control. The class given is functional. The procedure, abridged:
as §1

Assay [11] has as its target Mu-type opioid receptor (Mus musculus, UniProt P42866). As to the kind of experiment: Inhibitory concentration against mu-opioid receptor in mouse vas deferens. The essentials:
as §2

Assay [12] can be described thus: Ratio of Equivalent antagonist potencies after 24 hr of icv administration/Equivalent antagonist potencies after 24 hr of sc administration was determined. It is filed as functional.
Assay [13] relates to Mus musculus. The experiment in a line: Equivalent antagonist potencies of compound was measured after 24 hr of sc administration; antagonist dose. It is filed as functional.
The nature of assay [14]: Ratio of effective dose of morphine at 48 hr after antagonism treatment by icv administration in mouse (4.8 nmol) divided by its control ED50. It is filed as functional. The essentials:
(§5)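 Mice got antagonist icv at 4.8 nmol/mouse. At set times afterwards, morphine was given sc, and radiant heat tail-flick antinociception was measured 30 min later. The morphine ED50 was divided by the control ED50. Results are given with 95% confidence limits from three or four animals.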

Assay [15] can be described thus: (§6) Ratio of effective dose of morphine at 24 hr after antagonism treatment by icv administration in mouse (4.8 nmol) divided by its control ED50. The class given is functional. The essentials: as §5
Assay [16] in a line: (§7) Ratio of effective dose of morphine at 24 hr after antagonism treatment by sc administration in mouse divided by its control. The class given is functional. The essentials:
(§8)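 Mice got antagonist sc at 5 mg/kg. At 30 min or 24 h, sc morphine was given 30 min before radiant heat tail-flick testing. The morphine ED50 was divided by the control ED50, with 95% confidence limits from three or four animals.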

Assay [17] in a line: (§9) Ratio of effective dose of morphine at 30 min after antagonism treatment by sc administration in mouse divided by its control. The class given is functional. The procedure, abridged: as §8
Assay [18] in a line: Ratio of effective dose of morphine at 72 hr after antagonism treatment by icv administration in mouse (4.8 nmol) divided by its control ED50. The class given is functional. The essentials:
as §5

A short description of assay [19]: (§10) Ratio of effective dose of morphine at 2 hr after antagonist treatment by icv administration in mouse (4.8 nmol) divided by its control. The class given is functional. The procedure, abridged:
as §5

For assay [20], the system named is Mus musculus. As to the kind of experiment: Equivalent antagonist potencies of compound was measured after 24 hr of icv administration; antagonist dose. The class given is functional.
For assay [21], the system named is Mus musculus. The description is as §6. It is filed as functional. The essentials: as §5
Assay [22] deals with Mus musculus. The description is as §7. It is filed as functional. The procedure, abridged: as §8
In assay [23] the test system is Mus musculus. The assay is described as §9. It is filed as functional. The procedure, abridged: as §8
Assay [24] relates to Mus musculus. Described as §10. It is filed as functional. The procedure, abridged:
as §5

Assay [25] can be described thus: Ratio of effective dose of morphine at 30 min after antagonism treatment by sc administration in mice divided by its control. It is filed as functional. The procedure, abridged:
as §8

A short description of assay [26]: Ratio of Equivalent antagonist potencies after 24 hr of icv administration/Equivalent antagonist potencies after 24 hr of sc administration in mice was determined. It is filed as functional.
Assay [27] has as its system Mus musculus. As to the kind of experiment: Equivalent antagonist potencies of compound was measured after 24 hr of icv administration in mice; antagonist dose. It is filed as functional.
Assay [28] is described as follows: Ratio of effective dose of morphine at 24 hr after antagonism treatment by icv administration in mice (4.8 nmol) divided by its control ED50. It is filed as functional. The procedure, abridged:
as §5

Assay [29] deals with Mus musculus. The experiment in a line: Equivalent antagonist potencies of compound was measured after 24 hr of sc administration in mice; antagonist dose. The class given is functional.
Assay [30] can be described thus: Ratio of effective dose of morphine at 2 hr after antagonist treatment by icv administration in mice (4.8 nmol) divided by its control. The class given is functional. The essentials:
as §5

Assay [31] is described as follows: Ratio of effective dose of morphine at 24 hr after antagonism treatment by sc administration in mice divided by its control). The class given is functional. The procedure, abridged:
as §8

Sequence of Mu-type opioid receptor (Mus musculus, UniProt P42866) (P42866 whole entry): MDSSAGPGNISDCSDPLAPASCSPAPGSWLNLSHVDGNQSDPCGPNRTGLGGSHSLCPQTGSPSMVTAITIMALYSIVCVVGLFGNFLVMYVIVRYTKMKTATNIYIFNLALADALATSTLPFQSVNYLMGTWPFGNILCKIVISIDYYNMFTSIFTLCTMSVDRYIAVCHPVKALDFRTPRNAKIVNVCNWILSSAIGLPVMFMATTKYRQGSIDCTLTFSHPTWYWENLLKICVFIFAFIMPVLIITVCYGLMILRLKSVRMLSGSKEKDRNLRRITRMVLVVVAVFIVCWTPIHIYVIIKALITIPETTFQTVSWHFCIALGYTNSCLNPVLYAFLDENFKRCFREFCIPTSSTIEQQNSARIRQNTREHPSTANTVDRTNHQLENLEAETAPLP
Sequence of Mu-type opioid receptor (Cavia porcellus, UniProt P97266) (P97266 whole entry): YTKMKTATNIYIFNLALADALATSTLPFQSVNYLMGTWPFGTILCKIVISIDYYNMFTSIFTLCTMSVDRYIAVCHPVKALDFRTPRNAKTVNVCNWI

As a reminder, the IC50 is the point on the concentration scale where inhibition reaches its midpoint. For `COC(=O)/C=C/C(=O)N[C@@H]1CC[C@@]2(O)[C@H]3Cc4ccc(O)c5c4[C@@]2(CCN3CC2CC2)[C@H]1O5`, the Ratio turned out to be 6.6 in [1]; 2.4 in assay [3]; 1.1 in assay [6]; 3.9 in assay [7]; 3.9 in [8]; 19.5 in assay [9]. For the same compound, the Ratio is listed as 9.7 in [10] and 74 in assay [12]. Besides, the IC50 against Mu-type opioid receptor [2] came out at 0.0048 µM; against Mu-type opioid receptor [11] it was 0.082 µM. For the same compound, the Inhibition amounted to 2.5 µM/kg in the assay with Mus musculus [4] and 0.034 µM/kg in the assay on Mus musculus [5].
`COC(=O)CC(SCC(N)C(=O)O)C(=O)N[C@@H]1CC[C@@]2(O)[C@H]3Cc4ccc(O)c5c4[C@@]2(CCN3CC2CC2)[C@H]1O5` (stereo not given in full): the figures for the Inhibition with Mus musculus [13] and in the assay with Mus musculus [20] were 5 µM/kg and 0.004 µM/kg, respectively. Further, the Ratio in assay [14] stood at 2.8; in assay [15], 42.2; in assay [16], 1.3; in assay [6], 1; in assay [9] it was 1.7; in assay [17], 1.4. The results for the Ratio in assay [18], in assay [19] and in [12] were 1.3, 4.8 and 1250, respectively. Further, the IC50 on Mu-type opioid receptor [2] is 0.022 µM; against Mu-type opioid receptor [11], 0.14 µM.
`NC(CSCC(=O)N[C@@H]1CC[C@@]2(O)[C@H]3Cc4ccc(O)c5c4[C@@]2(CCN3CC2CC2)[C@H]1O5)C(=O)O` (stereo not given in full): the Ratio in the assay with Mus musculus [21] stood at 0.57; in the assay on Mus musculus [22], 1.3; in the assay on Mus musculus [23] it was 3; with Mus musculus [24] it was 3.
In the case of `COC(=O)CC(SCC(NC(=O)CCC(N)C(=O)O)C(=O)NCC(=O)O)C(=O)N[C@@H]1CC[C@@]2(O)[C@H]3Cc4ccc(O)c5c4[C@@]2(CCN3CC2CC2)[C@H]1O5` (stereo not given in full), the IC50 at Mu-type opioid receptor [2] came to 0.041 µM; on Mu-type opioid receptor [11], 0.28 µM. The Ratio in [25] came to 3.8; in assay [26] it was 83; in assay [6], 0.3; in assay [9], 1.2; in assay [28] it was 6.3; in assay [30], 3.1. For the same compound, the Ratio in assay [31] worked out at 2.6. For the same compound, the results for the Inhibition in the assay on Mus musculus [27] and with Mus musculus [29] were 0.036 µM/kg and 3 µM/kg, respectively.
